Beta cell apopt: beta cell apoptosis inhibition. INS-1E cytokine-induced death, ATP luminescence, 48 h; percent of positive-control rescue, neutral wells zero. protection from apoptosis, % (no concentration beside the values). 0.8% of 300,000 active;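 active = Every replicate reaches about 75%, or at least half do and their mean reaches it too, limit read from the data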;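 also: 0% = cytokine-treated negative control wells and 100% = positive control rescue; higher means more ATP so stronger rescue from cytokine killing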
SKKanGAS inh: SKKanGAS growth inhibition | 1.3% of 300,000 active | S. pyogenes SKKanGAS, kanamycin growth, BacTiter-Glo, 6 h | inhibition, % at 7.5 µM;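 active = mean replicate score, as percent of positive control median, at least 50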;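 also: strain carries kanamycin resistance gene driven by streptokinase promoter and grows in 40 µg/ml kanamycin; loss of luminescence reflects streptokinase promoter inhibition or plain growth inhibition; 0% = median of DMSO wells and 100% = positive control at its reference dose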
Lmaj promast: inhibitors of Leishmania major promastigote growth | AID 1063 | 9% of 200,000 active | Leishmania major promastigotes, resazurin fluorescence viability | inhibition, % at 10 µM; in the data active = inhibition above about 50%;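 also: promastigotes grown with compound for 44 hours at 28 °C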
CSC inhib: cancer stem cell inhibition | cancer stem cell-like cells viability, luminescence | inhibition, % at 7.5 µM | 1.1% of 300,000 active | AID 2717; in the data active = inhibition above about 75%; tested in HMLE shEcad cells
Mdm2 MdmX PPI: inhibitors of human Mdm2/MdmX interaction | SaOS-2 split-luciferase Mdm2/MdmX complementation, luminescence | 3% of 330,000 active | inhibition, % at 8 µM | AID 485346 | O15151+Q00987;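 active = inhibition of at least 50% at 8 µM in the primary screen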
Target sequence (O15151 whole entry, looked up): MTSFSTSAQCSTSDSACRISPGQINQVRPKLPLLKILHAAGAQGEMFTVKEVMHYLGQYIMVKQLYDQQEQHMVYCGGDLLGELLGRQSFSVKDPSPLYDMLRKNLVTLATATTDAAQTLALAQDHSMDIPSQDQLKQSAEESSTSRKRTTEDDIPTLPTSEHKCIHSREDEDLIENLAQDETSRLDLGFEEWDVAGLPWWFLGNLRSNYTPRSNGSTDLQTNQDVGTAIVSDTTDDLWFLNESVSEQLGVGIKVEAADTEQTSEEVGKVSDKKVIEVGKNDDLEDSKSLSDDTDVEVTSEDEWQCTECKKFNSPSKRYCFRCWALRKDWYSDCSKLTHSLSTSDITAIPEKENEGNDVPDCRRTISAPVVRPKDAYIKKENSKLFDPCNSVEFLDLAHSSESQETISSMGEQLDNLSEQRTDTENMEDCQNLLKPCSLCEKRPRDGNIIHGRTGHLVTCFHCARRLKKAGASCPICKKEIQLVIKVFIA
Target sequence (Q00987 whole entry, looked up): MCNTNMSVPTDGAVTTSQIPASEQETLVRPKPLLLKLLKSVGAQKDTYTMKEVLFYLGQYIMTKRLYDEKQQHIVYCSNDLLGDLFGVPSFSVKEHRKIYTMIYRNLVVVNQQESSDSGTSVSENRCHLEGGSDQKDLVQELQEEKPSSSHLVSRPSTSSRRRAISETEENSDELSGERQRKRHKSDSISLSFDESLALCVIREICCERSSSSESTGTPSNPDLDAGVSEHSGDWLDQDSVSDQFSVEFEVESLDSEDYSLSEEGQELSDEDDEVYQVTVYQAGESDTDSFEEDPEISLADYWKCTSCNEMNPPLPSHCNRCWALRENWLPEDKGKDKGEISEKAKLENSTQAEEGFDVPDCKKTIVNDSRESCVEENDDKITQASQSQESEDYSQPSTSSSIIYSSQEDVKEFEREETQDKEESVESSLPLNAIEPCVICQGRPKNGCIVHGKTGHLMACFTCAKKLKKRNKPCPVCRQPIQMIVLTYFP
T cruzi inh: blocks replication of Trypanosoma cruzi. 1.4% of 300,000 active. inhibition, % (test concentration not listed). T. cruzi beta-gal in NIH3T3, luminescence, 90 h. AID 1885;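 active = mean inhibition across valid replicates above about 55%, limit read from the data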;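 also: signal also drops with host cell toxicity which is not excluded here; 0% = plate median of DMSO wells and 100% = zero luminescence signal; higher percent means less beta-gal luminescence so fewer parasites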
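System: mouse NIH/3T3 fibroblasts infected with β-gal-expressing T. cruzi Tulahuen C4 / Input: NIH/3T3 cells, 5,000 per well / Buffer or medium: Low-serum DMEM with 2% FBS / Probe or stimulus: 5000 reporter trypomastigotes per well / Schedule: ≥90 h infection period, 3 h prior cell attachment / Measured by: GalScreen luminescence, 60 min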
Mdm2 MdmX conf: human Mdm2/MdmX binding inhibition, confirmed. 55% of 10,000 active. shares compounds with Mdm2 MdmX PPI. luminescent assay. inhibition, % at 8 µM; in the data active = inhibition above about 40%
Full FLuc ctr: full-length luciferase inhibition in Mdm2/MdmX counter-screen | 77% of 6,200 active | inhibition, % at 8 µM | shares compounds with Mdm2 MdmX PPI | AID 504607 | SaOS-2 full-length luciferase counterscreen, luminescence;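 active = mean inhibition at 8 µM reaching about 37%, which flags the compound as non-specific, limit read from the data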;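 also: p53-null SaOS-2 cells with luciferase driven by a doxycycline-inducible promoter; compound on cells about two nights before reading with doxycycline added after day one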
Starred values were filed as active, the others as inactive; nt = not tested or not shown. Sampled rows, rich in hits. Any-hit rate of the full collection: about 9.4%.

SMILES	Beta cell apopt	SKKanGAS inh	Lmaj promast	CSC inhib	Mdm2 MdmX PPI	T cruzi inh	Mdm2 MdmX conf	Full FLuc ctr
CN(C)CCCN(C(=O)c1ccc(S(=O)(=O)N(C)Cc2ccccc2)cc1)c1nc2cc3c(cc2s1)OCO3	113.7*	5.2	nt	6.8	57.0*	34.5	30.9	nt
CCOc1ccc(-c2c(C(=O)N/N=C(\C)c3cccnc3)nnn2-c2nonc2N)cc1	0.5	1.0	nt	-12.3	64.0*	1.9	3.8	nt
CN1C(=O)/C(=C\c2ccccc2)Sc2ccc(C(=O)N3CCN(c4ccccn4)CC3)cc21	nt	nt	-4.1	nt	nt	nt	nt	nt
O=C(C#Cc1ccccc1)c1ccco1	99.8*	-3.0	nt	59.2	97.9*	-19.4	67.5*	51.5*
NCCc1c(-c2ccccc2)n(-c2ccccc2)c2ccccc12	nt	-1.4	100.6*	nt	61.1*	63.6*	53.2*	70.7*
COc1cc2c(cc1NC(=O)c1cccc([N+](=O)[O-])c1)oc1ccccc12	17.3	-4.5	-6.9	7.2	71.0*	-6.9	14.9	nt
Cc1ccc(C(C)C)c(OC/C(O)=C(\C#N)c2nc3ccccc3[nH]2)c1	21.6	36.2	nt	27.7	58.6*	-30.0	32.3	nt
CCOc1ccc(Br)cc1C1=CC(=O)C[C@H](c2ccc(OC)cc2)C1	9.1	nt	nt	82.0*	55.1*	nt	47.6*	48.4*
Cc1cc(-c2nnc(SCC(=O)Nc3c(C)cccc3C)n2N)n[nH]1	2.3	2.7	nt	-5.5	-7.6	-14.8	nt	nt
CCc1nccn1C(=O)c1cnn2c(C(F)F)cc(-c3ccc(C)cc3)nc12	-33.2	3.9	-4.0	38.1	60.7*	17.2	19.4	nt
CC1CCN(Cc2nnc(-c3cccc(Br)c3)o2)CC1	-4.7	-2.4	nt	-8.3	-8.4	-0.2	nt	nt
OC(COc1ccccc1CNCc1cccnc1)CN1CCc2ccccc2C1 (stereo not given)	4.4	3.0	9.4	-1.6	-19.9	12.0	nt	nt
O=S(=O)(c1cccc2cnccc12)N1CCCNCC1	nt	-1.6	-6.5	-6.7	59.1*	6.3	47.0*	65.2*
CCC(NC(=O)c1ccccc1NC(=O)C(C)(C)C)C(=O)N1CC(C)OC(C)C1 (stereo not given)	0.5	nt	nt	0.2	10.2	nt	nt	nt
COc1ccc(C2NC(=O)NC(c3ccccc3)=C2c2nc3ccccc3s2)cc1 (stereo not given)	2.3	19.8	37.4	-6.1	-15.0	25.4	nt	nt
CC(/C=N/Nc1nc(N2CCCCC2)nc(N2CCCCC2)n1)=C\c1ccccc1	2.1	2.5	18.8	12.3	27.1	1.6	nt	nt
C=CC(=O)N1c2ccccc2Sc2ccc(NC(=O)OCC)cc21	-25.1	-2.9	11.8	31.8	87.4*	-12.4	41.2*	35.2
C=CCNC(=S)NCC=C	-2.5	6.6	nt	-11.3	-29.0	-7.5	nt	nt
Cc1nn(-c2ccc([N+](=O)[O-])cc2)c2c1C(c1cccc(Br)c1)N1C(=N2)C(=O)Nc2ccccc21 (stereo not given)	nt	7.1	77.3*	9.1	60.4*	81.8*	26.4	nt
CC1(C)Cc2ccccc2C2=NNC(=O)C2=N1	-27.4	20.6	100.4*	25.4	85.8*	50.3	64.9*	29.2
COc1cc(-c2cc(C(=O)Nc3ccc(S(=O)(=O)NCc4ccco4)cc3)c3ccccc3n2)cc(OC)c1OC	11.4	36.9	75.8*	16.8	63.4*	55.6*	77.2*	49.6*
Cc1cc(O)c(C)c(O)c1/C=N/NC(=O)c1cccnc1	nt	-0.8	nt	45.9	57.4*	5.6	45.4*	68.8*
CC(=O)Nc1sc(C)c(C)c1C(=O)OCC(=O)NC(C)c1ccccc1 (stereo not given)	nt	nt	nt	nt	20.1	nt	nt	nt
CCc1c(C)nc2ccc(Br)cc2c1SCCC#N	-7.7	-3.8	8.9	2.0	67.3*	3.4	58.8*	23.1
CCc1ccccc1NC(=O)CN1C(=O)c2ccccc2S1(=O)=O	nt	-4.1	nt	-0.4	11.4	-17.4	nt	nt
SMILES	Beta cell apopt	SKKanGAS inh	Lmaj promast	CSC inhib	Mdm2 MdmX PPI	T cruzi inh	Mdm2 MdmX conf	Full FLuc ctr
COc1ccc(Cl)cc1NC(=O)CN(C)CC(=O)Nc1ccccc1N1CCOCC1	19.7	14.1	54.4*	51.7	57.9*	6.6	54.7*	65.5*
COc1ccccc1C(=O)NC(=O)Cn1nc(C)c([N+](=O)[O-])c1C	-1.5	-5.4	nt	-12.1	33.7	-1.1	nt	nt
COc1ccc2cc(C(=O)N3CCN(c4ccccc4OC)CC3)[nH]c2c1	-10.3	1.6	nt	-10.1	8.9	-6.1	nt	nt
Oc1[nH]c2ccccc2c1N=Nc1nc(Nc2ccccc2)nc(N2CCOCC2)n1	12.2	40.8	nt	36.8	80.3*	47.5	80.6*	59.2*
Cc1ccc(N2CN=c3s/c(=C\c4cccnc4)c(=O)n3C2)cc1	-7.9	2.5	17.7	-9.3	65.6*	-9.5	23.8	nt
COc1cccc(-c2nn(-c3ccccc3)cc2CNC(C)Cn2cncn2)c1 (stereo not given)	nt	-10.2	5.8	5.8	11.4	-9.8	nt	nt
O=C(Nc1cc(S(=O)(=O)Nc2ccc(Cl)cc2)ccc1N1CCCCC1)c1ccc(F)cc1	111.7*	55.0*	37.5	90.5*	71.8*	19.2	35.1	nt
CSCCC(NC(=O)COc1cccc2ccccc12)C(=O)O (stereo not given)	0.2	-20.5	nt	-7.0	19.1	-11.3	nt	nt
O=C(/C=C/NNC(=O)c1ccccc1O)c1ccccc1	5.1	13.6	nt	18.1	56.7*	-17.8	12.8	nt
COc1ccc(NC(=O)c2cc(-c3ccccc3O)n[nH]2)cc1Cl	1.2	1.3	nt	-3.0	-15.4	0.9	nt	nt
O=C(CN1C(=O)S/C(=C\c2cccc(Cl)c2)C1=O)NC1C=CS(=O)(=O)C1 (stereo not given)	-16.3	12.2	nt	1.7	56.9*	-11.4	33.1	nt
CCN(CC)C(=S)NC(=O)c1cc(OC)c(OC)c(OC)c1	-3.0	-5.2	-3.8	2.5	-3.5	-30.3	nt	nt
COc1ccccc1-c1nnc2n1N=C(c1ccc(O)c(O)c1)CS2	30.4	1.8	2.7	-14.2	50.3*	-34.1	58.1*	139.8*
COC(=O)C1=CN(Cc2ccc(C)cc2)C=C(C(=O)OC)C1c1cc(OC)c(OC)c(OC)c1	1.3	7.7	nt	4.0	11.9	12.8	nt	nt
COc1ccc(C(=O)NNC(=O)c2ccccn2)cc1	0.2	4.3	26.5	16.3	97.6*	-4.7	93.8*	22.4
Clc1ccc(OCc2nnc3n2CCCCC3)c(Cl)c1	-5.5	4.2	nt	-3.6	28.1	-6.1	nt	nt
COc1ccc(NS(=O)(=O)c2cc(NC(=O)c3ccco3)ccc2N2CCCCC2)cc1	12.4	18.9	28.6	52.2	59.7*	21.1	39.8	59.6*
COc1ccc(NC(=O)CN2CCOCC2)cc1S(=O)(=O)N1CCCCC1	2.9	nt	nt	-4.5	9.7	nt	nt	nt
